UPR XBP1 act: activators of adaptive arm of unfolded protein response (XBP1) | CHO-XBP1 luciferase reporter, IRE1-XBP1 UPR activation, luminescence; percent of tunicamycin response, DMSO as zero | activation, % at 20 µM | 0.33% of 330,000 active | AID 463104;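 active = versus positive control, 20 µM dose yields 30% or more activation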;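 note: 100% = tunicamycin at 10 µg/mL and 0% = DMSO only wells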
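Assay system: CHO-XBP1 luciferase reporter cells; Schedule: 6 h treatment, 37 °C; Detection: glow luminescence from Steady-Glo reagent; Benchmarks: high control tunicamycin 10 µg/mL final, low control DMSO vehicle only.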
CHOP inh: blocks CHOP induction under ER stress. CHO-K1 CHOP-promoter luciferase, tunicamycin-induced, 15-18 h. inhibition, % at 10 µM. 3.8% of 220,000 active. AID 2732;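 active = compounds that reduced the stress-induced luciferase reporter signal by more than about 70% of percent inhibition, limit read from the data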;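 note: 0% = tunicamycin plus vehicle and 100% = wells without tunicamycin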
UPR CHOP act: activators of apoptotic arm of unfolded protein response (CHOP). 0.34% of 330,000 active. activation, % at 10 µM. AID 449763. CHO-CHOP luciferase reporter, UPR activation, luminescence; percent of tunicamycin response over DMSO baseline;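 active = at 10 µM dose, activation of 40% or more, normalized to positive control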;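 note: 100% = tunicamycin at 10 µg/mL and 0% = DMSO alone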
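assay system = CHO CHOP reporter cells | amount = 500 CHO-CHOP cells per well | buffer or medium = F12 with 10% FBS | incubation = 16-18 h cell attachment, then 6 h compound exposure, 37 °C | detection = luminescence read with Steady-Glo | read-out = percent activation relative to tunicamycin control | controls = tunicamycin high control, DMSO low control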
Lipid droplet: modulators of hepatic lipid droplet formation | AML12 mouse hepatocytes, oleate lipid droplets, BODIPY imaging | inhibition, % at 6.5 µM | 0.4% of 240,000 active | AID 1656;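 active = lipid droplet intensity inhibited by at least 50%, with more than 500 cells counted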
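Assay system: AML12 hepatocytes (mouse); Probe or stimulus: oleic acid at 100 µM to induce lipid droplet formation; Dosing: compound at 6.5 µM only; Schedule: compound with oleate, overnight; Detection: fluorescence imaging, 20x objective, two fields per well; Measure: % inhibition of lipid droplet signal.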
ANO1 block: mouse TMEM16A channel inhibition, primary screen. 1.2% of 310,000 active. normalized B-score (activity score, 25-100; higher = stronger inhibition) at 10 µM. HEK293 TMEM16A/YFP iodide influx fluorescence, ionomycin. Q8BHY3;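 active = ratio plate-corrected score three or more library SD toward inhibition, starting fluorescence score within five deviations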;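 note: score derived from kinetic fluorescence span divided by baseline fluorescence per well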
Target sequence (Q8BHY3 whole entry, looked up): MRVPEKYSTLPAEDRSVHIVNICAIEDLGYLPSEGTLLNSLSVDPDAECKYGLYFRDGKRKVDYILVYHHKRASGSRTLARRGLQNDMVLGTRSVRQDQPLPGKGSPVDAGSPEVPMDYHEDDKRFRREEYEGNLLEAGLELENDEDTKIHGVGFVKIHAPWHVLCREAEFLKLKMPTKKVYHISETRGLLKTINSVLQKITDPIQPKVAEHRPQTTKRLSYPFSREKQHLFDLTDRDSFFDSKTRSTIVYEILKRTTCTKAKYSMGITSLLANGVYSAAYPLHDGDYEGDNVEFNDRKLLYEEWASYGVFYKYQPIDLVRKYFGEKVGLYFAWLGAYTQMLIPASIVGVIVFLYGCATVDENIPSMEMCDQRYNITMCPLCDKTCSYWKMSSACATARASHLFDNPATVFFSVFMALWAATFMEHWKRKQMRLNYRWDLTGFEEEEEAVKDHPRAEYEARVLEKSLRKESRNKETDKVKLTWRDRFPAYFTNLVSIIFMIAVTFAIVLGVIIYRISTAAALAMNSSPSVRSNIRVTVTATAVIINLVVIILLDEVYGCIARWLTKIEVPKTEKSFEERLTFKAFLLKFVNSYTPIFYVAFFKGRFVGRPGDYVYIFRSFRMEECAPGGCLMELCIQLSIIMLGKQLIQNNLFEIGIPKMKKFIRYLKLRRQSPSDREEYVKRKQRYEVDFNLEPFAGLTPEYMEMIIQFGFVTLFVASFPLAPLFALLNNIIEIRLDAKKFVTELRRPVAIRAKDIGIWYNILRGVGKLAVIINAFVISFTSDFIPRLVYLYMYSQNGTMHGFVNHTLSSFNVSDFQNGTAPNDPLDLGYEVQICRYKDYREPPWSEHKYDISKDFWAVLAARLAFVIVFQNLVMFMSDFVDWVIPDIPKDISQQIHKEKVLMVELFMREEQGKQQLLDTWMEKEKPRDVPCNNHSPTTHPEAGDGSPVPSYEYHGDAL
TMEM16A act: activates or potentiates the mouse TMEM16A chloride channel. Q8BHY3. HEK293 TMEM16A/YFP-H148Q/I152L, iodide quench fluorescence; active compounds read low. B-score at 10 µM. 0.3% of 340,000 active. AID 623877;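 active = fluorescence-ratio B-score plate-corrected deviation score at least 3 library SD below zero, with starting fluorescence score within 5 deviations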;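 note: channel opened by trigger with iodide after compound preincubation; score built on the fluorescence ratio of max minus min over baseline; more negative score means more quench and so TMEM16A activation or potentiation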
CHOP confirm: confirmation of CHOP induction inhibitors; shares compounds with CHOP inh; CHO-CHOP promoter luciferase reporter, tunicamycin-induced, luminescence; inhibition, % at 10 µM; 45% of 2,100 active;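 active = mean of three repeat readings of reporter signal inhibition above a set limit, cut at about 70% in these data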;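 note: 0% = tunicamycin plus vehicle and 100% = wells lacking tunicamycin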
Starred values were filed as active, the others as inactive; i = inactive; · = not tested or not shown. This is a sample that favours compounds with a hit; in the whole collection about 4.2% have one here.

SMILES	UPR XBP1 act	CHOP inh	UPR CHOP act	Lipid droplet	ANO1 block	TMEM16A act	CHOP confirm
O=[N+]([O-])c1ccc(COc2ccc(-c3[nH]ncc3-c3ccccc3)c(O)c2)cc1	-4	99*	-1	-6	i	i	102*
Cc1nc2ccc(NC(=O)c3ccc(Cl)c([N+](=O)[O-])c3)cc2s1	-4	17	3	-16	i	i	·
O=C(NCc1cccs1)C(=O)NCC1OCCCN1S(=O)(=O)c1ccccc1 (stereo not given)	-2	44	-1	-1	i	i	·
COc1ccc(C=C2C(=O)c3ccccc3C2=O)cc1O	-2	-17	2	3	i	i	·
c1ccc(-c2csc3ncnc(NCCCN4CCOCC4)c23)cc1	8	6	1	0	i	i	·
CC(=O)N[C@@H](Cc1c[nH]c2ccccc12)C(=O)OCC(=O)Nc1ccc2c(c1)OCO2	·	·	·	·	·	i	·
CCCCCOC(=O)Nc1ccc(S(=O)(=O)Nc2cccc([N+](=O)[O-])c2)cc1	0	109*	2	-27	i	i	27
Nc1cc(N)c(OCC(F)(F)F)cc1OCC(F)(F)F	-2	102*	-1	·	i	i	0
CC1CC(C)CN(C(=O)C(Cc2ccccc2)NC(=O)c2ccccc2)C1 (stereo not given)	-1	·	1	·	i	i	·
S=c1[nH]nc(C2CCCCC2)n1/N=C/C(Cl)=C\c1ccccc1	6	102*	0	-1	i	i	29
COc1ccc(NC(=O)/C(Cl)=C(/Cl)S(=O)Cc2ccccc2Cl)cn1 (stereo not given)	-7	110*	-11	-4	·	-4.6*	120*
O=[N+]([O-])c1cccc(N/N=C/c2ccc(N3CCOCC3)cc2)c1	6	·	2	22	i	i	·
COc1ccc(OCC(=O)Nc2cc(S(=O)(=O)N3CCCC3)ccc2Cl)cc1	2	·	1	·	·	i	·
CC(C)c1ccc(NC(=O)COC(=O)C2CCCCC2)cc1	1	·	3	·	·	i	·
Cc1cc(C)c2nc(-c3ccccn3)cc(C(=O)Nc3cc(C)on3)c2c1	8	101*	0	-10	i	i	99*
Cc1cccc(C(=O)c2cnc3ccccc3c2-c2ccccc2)c1	1	102*	0	-14	i	i	77*
CCOc1cc(CNc2ccc(O)cc2)cc(Br)c1OCc1ccccc1F	5	110*	0	19	i	i	63
O=[N+]([O-])c1ccc(S(=O)(=O)CC(CN2CCCCC2)N2CCCCC2)cc1 (stereo not given)	-11	105*	19	14	i	i	95*
O=C(NC(Nc1nc2ccc([N+](=O)[O-])cc2s1)(C(F)(F)F)C(F)(F)F)c1ccccc1Cl	-1	97*	25	-82	100*	i	125*
Cc1nc2cc(Cl)c([N+](=O)[O-])cc2s1	-2	0	1	0	i	i	·
C=C(C)COc1ccc(-c2[nH]ncc2-c2ccccc2)c(O)c1	2	102*	-1	·	i	i	24
C/C(=N\NC(=O)c1nn(C)c(C)c1Br)c1ccc(NC(=O)c2ccoc2C)cc1	8	100*	3	4	i	i	115*
C(=N\Nc1nc(Nc2ccccc2)nc(Nc2ccccc2)n1)/c1cccnc1	19	97*	6	20	i	i	41
O=C(N/N=C/c1ccc(Br)cc1)c1ccc(NC(=O)c2ccccc2)cc1	·	·	·	·	·	i	·
CCN1C/C(=C/c2ccc(OC)c(O)c2)C(=O)/C(=C/c2ccc(OC)c(O)c2)C1	-8	100*	38	3	i	i	97*
SMILES	UPR XBP1 act	CHOP inh	UPR CHOP act	Lipid droplet	ANO1 block	TMEM16A act	CHOP confirm
CCOC(=O)c1sc(NC(=O)Nc2ccccc2F)nc1C	-7	102*	-2	16	i	i	44
O=C(COc1ccc(Cl)cc1)NCc1cn2cc(Cl)ccc2n1	-2	16	-1	2	i	i	·
Cc1ccc(CNCc2cc3c(C(C)(C)C)nn(-c4ccccc4)c3[nH]c2=O)cc1	8	108*	1	-9	i	i	71*
O=c1c2ccccc2nc2n1CCN2Cc1ccc(Cl)cc1	-3	99*	3	-3	i	i	95*
CC1Cc2cc(S(=O)(=O)N3CCN(c4ccccc4)CC3)ccc2N1C(=O)C1CC1 (stereo not given)	-1	·	-2	-4	i	i	·
CCc1cc(Cn2nc(-c3ccccc3)cc2C(=O)NCc2ccc(C)cc2)on1	-5	·	-1	·	i	i	·
O=S(=O)(C/C(=C/CO)S(=O)(=O)c1ccccc1)c1ccccc1	-6	·	-9	·	i	i	118*
Cc1cc(NC(=O)c2cccs2)n(-c2nc3ccccc3[nH]2)n1	23	-33	5	35	i	i	·
O=[N+]([O-])c1cc(S(=O)(=O)C(F)(F)F)ccc1Sc1nc2ccccc2s1	-14	107*	20	·	i	i	-28
C/C(=C\c1ccc(F)cc1)C(=O)c1c(C)cc(C)[nH]c1=O	-2	·	-1	8	·	i	·
COc1ccc(CCN2Cc3c(N)cccc3C2=O)cc1OC	2	·	1	·	i	i	·
CCC(Oc1ccccc1)C(=O)Nc1nnc(C)s1 (stereo not given)	1	38	1	7	i	i	·
CC(CCc1ccccc1)NCc1cccc2ccccc12 (stereo not given)	-4	·	1	·	i	i	·
COc1ccc(CN2CCN(c3ncnc4scc(-c5ccc(F)cc5)c34)CC2)cc1	1	·	-1	-25	i	i	·
Cc1cccc(N/C(N)=N/c2nc(C)c(Cc3ccccc3)c(=O)[nH]2)c1	14	101*	9	-10	i	i	13
O=C(Cn1ncc(Cl)c(Cl)c1=O)NC(=O)NC1CCCCC1	-9	·	-1	·	·	i	·
COc1ccc(C(=O)NCC(=O)Nc2ccc(-c3ccccc3)cc2)cc1	0	·	0	-2	i	i	·
O=[N+]([O-])c1cccc(-c2csc(N/N=C/c3cccc(O)c3)n2)c1	0	106*	4	19	i	i	6

Compound activity from PubChem BioAssay.
